Measurements reported in ChEMBL document CHEMBL4477226, “Reduction Sensitive Lipid Conjugates of Tenofovir: Synthesis, Stability, and Antiviral Activity” (J Med Chem, 2016).
Structures can show the parent of a compound that is named as a salt.

Tests used:
[1] = Half life in pH 2 solution at 10^-3 M by HPLC analysis; format: physicochemical
[2] = Half life in pH 7.4 Tris HCl buffer containing KCl at 10^-3 M by HPLC analysis; format: physicochemical
[3] = Half life in RPMI 1640 culture medium at 10^-3 M by HPLC analysis; format: physicochemical
[4] = Half life in human serum at 10^-3 M by HPLC analysis; format: ADME, cell-free
[5] = Half life in human gastric juice; format: ADME, tissue-based
[6] = system: Human immunodeficiency virus 1; assay: Antiviral activity against HIV1 infected in human PBMC assessed as inhibition of viral replication by measuring reverse transcriptase activity in cell supernatant preincubated with cells followed by viral infection measured after 7 days by radioactive incorporation polymerization assay; format: functional, organism-based
Method in brief: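 HIV-infected PBMCs; antiviral activity read as reverse transcriptase in cell supernatants; EC50 is the concentration in μM that inhibits HIV-1 by 50%.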

[7] = system: PBMC; assay: (§1) Cytotoxicity against human PBMC assessed as reduction in cell viability by XTT assay; format: cell-based
Method in brief: (§2)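 CC50 is the concentration in μM that reduces viability of uninfected PBMCs by 50%.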

[8] = Therapeutic index, ratio of CC50 for human PBMC to EC50 for HIV1 infected in human PBMC; format: toxicity; settings: read-out: Ratio CC50/EC50
Method in brief: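 TI is the ratio of PBMC CC50 (uninfected cells, 50% viability loss) to EC50 for 50% inhibition of HIV-1, both in μM; HIV-1 activity measured as reverse transcriptase in supernatants of infected PBMCs.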

[9] = system: Hepatitis B virus; assay: Antiviral activity against HBV infected in human HepG2.2.15 cells assessed as inhibition of viral DNA in cell supernatant incubated for 3 days in presence of 10% FBS followed by compound treatment in absence of 10% FBS for 3 days by qRT-PCR method; format: functional, organism-based; settings: HepG2.2.15, 72 h
Method in brief: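 HBV assay in HepG2.2.15 cells; viral DNA quantified by qPCR after 6 days of incubation.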

[10] = system: HepG2 2.2.15; assay: (§3) Cytotoxicity against human HepG2.2.15 cells assessed as reduction in cell viability after 6 days by XTT assay; format: cell-based; settings: hepg2 2.2.15, 144 h
[11] = Therapeutic index, ratio of CC50 for human HepG2.2.15 cells to EC50 for HBV infected in human HepG2.2.15 cells; format: toxicity, cell-based; settings: read-out: Ratio CC50/EC50
[12] = as §1; format: cell-based; method in brief: as §2
[13] = as §3; format: cell-based, HepG2 2.2.15; settings: HepG2.2.15 cells
[14] = Stability in pH 7.4 phosphate buffered saline assessed as lipid adsorption on glass surface using pyrex glassware measured up to 1440 mins by LC-MS analysis; format: physicochemical; settings: buffer, pH 7.4, 24 h
[15] = Stability in pH 7.4 phosphate buffered saline assessed as lipid adsorption on glass surface using silanized glassware measured up to 1440 mins by LC-MS analysis; format: physicochemical; settings: buffer, pH 7.4, 24 h
[16] = Stability in pH 7.4 phosphate buffered saline assessed as lipid adsorption on glass surface using kimax glassware measured up to 1440 mins by LC-MS analysis; format: physicochemical; settings: buffer, pH 7.4, 24 h
[17] = Therapeutic index, ratio of CC90 for human PBMC to EC90 for HIV1 infected in human PBMC; format: toxicity; settings: read-out: TI
Method in brief: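 HIV-1-infected human PBMCs; antiviral effect read as reverse transcriptase activity in culture supernatants. Toxicity measured as loss of viability in uninfected PBMCs. Index calculated as the cytotoxic concentration divided by the effective concentration at the 90% level (CC90/EC90).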

[18] = Half life in human plasma at 2 mg by LC-MS analysis; format: ADME, cell-free
Method in brief: (§4)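 Compound incubated in human serum, PBS (pH 7.4), DMEM, or carbonate/bicarbonate buffer (pH 9). Aliquots were taken at several time points over 2 h, with a final sample at 24 h, and analysed by LC-MS to follow decomposition. Half-life was derived from loss of parent over time.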

[19] = Half life in pH 7.4 phosphate buffered saline at 2 mg by LC-MS analysis; format: physicochemical; method in brief: as §4
[20] = Half life in pH 7.4 phosphate buffered saline at 2 mg using kimax glassware by LC-MS analysis; format: physicochemical; method in brief: as §4
[21] = Half life in pH 9 Sodium carbonate/bicarbonate buffer at 2 mg using kimax glassware by LC-MS analysis; format: physicochemical; method in brief: as §4
[22] = Half life in DMEM at 2 mg using kimax glassware by LC-MS analysis; format: physicochemical; method in brief: as §4
[23] = Stability in pH 9 Sodium carbonate/bicarbonate buffer at 2 mg by LC-MS analysis; format: physicochemical; settings: in vitro; method in brief: as §4
[24] = Stability in DMEM at 2 mg by LC-MS analysis; format: physicochemical; settings: in vitro; method in brief: as §4
[25] = Oral bioavailability in rhesus monkey by HPLC analysis; format: ADME, organism-based, Macaca mulatta; settings: in vivo
[26] = Oral bioavailability in rat at 30 mg/kg, administered through gastric intubation by HPLC analysis; format: ADME, organism-based; settings: in vivo
[27] = Oral bioavailability in mouse; format: ADME, organism-based; settings: in vivo

| SMILES | EC50 [6] | CC50 [7] | selectivity ratio [8] | EC50 [9] | selectivity ratio [11] | other results |
| --- | --- | --- | --- | --- | --- | --- |
| Nc1ncnc2c1ncn2CCOCP(=O)(OCCSSCCO)OCCSSCCO | – | – | – | – | – | half-life at 1000 µM [1]: > 24 h; half-life at 1000 µM [2]: > 24 h; half-life at 1000 µM [3]: > 24 h; half-life at 1000 µM [4]: < 4.98 min; half-life [5]: > 24 h |
| CCCCCCCCCCCCSSCCOP(=O)(O)CO[C@H](C)Cn1cnc2c(N)ncnc21 | 0.003 µM | 25 µM | 8300 | 1.67 µM | > 30 | CC50 [10]: > 50 µM |
| CCCCCCCCCCCCCCCCSSCCOP(=O)(CO[C@H](C)Cn1cnc2c(N)ncnc21)Nc1ccccc1 (some centres undefined) | 0.005 µM | 34.2 µM | 7000 | – | – | – |
| CCCCCCCCCCCCCCCCCCSSCCOP(=O)(CO[C@H](C)Cn1cnc2c(N)ncnc21)OCCSSCCCCCCCCCCCCCCCCCC | 0.331 µM | – | > 76 | > 25 µM | > 1 | CC50 [12]: > 25 µM; CC50 at 144 h [13]: > 25 µM |
| CCCCCCCCCCCCCCCCSSCCOP(=O)(CO[C@H](C)Cn1cnc2c(N)ncnc21)OCc1ccccc1 (some centres undefined) | 0.018 µM | 41.1 µM | 2300 | – | – | – |
| CCCCCCCCCCCCCCCCSSCCOP(=O)(CO[C@H](C)Cn1cnc2c(N)ncnc21)OCCC (some centres undefined) | 0.216 µM | 10.6 µM | 49 | – | – | – |
| CCCCCCCCCCSSCCOP(=O)(O)CO[C@H](C)Cn1cnc2c(N)ncnc21 | 0.085 µM | > 50 µM | > 590 | > 50 µM | > 1 | CC50 [10]: > 50 µM |
| CCCCCCCCCCSSCCOP(=O)(CO[C@H](C)Cn1cnc2c(N)ncnc21)OCCSSCCCCCCCCCC | 0.349 µM | – | > 287 | > 100 µM | > 1 | CC50 [12]: > 100 µM; CC50 at 144 h [13]: > 100 µM |
| CCCCCCCCCCCCCCCCOCCCOC[C@H]1O[C@@H](n2ccc(=O)[nH]c2=O)[C@H](F)[C@@H]1O | – | – | – | – | – | Stability [14]: Unstable; Stability [15]: Unstable; Stability [16]: Stable |
| C[C@H](Cn1cnc2c(N)ncnc21)OCP(=O)(O)OCCS | – | > 100 µM | – | 41.9 µM | – | CC50 [10]: > 100 µM |
| CCCCCCCCCCCCCCCCSSCCOP(=O)(CO[C@H](C)Cn1cnc2c(N)ncnc21)OCC (some centres undefined) | 0.349 µM | 36.2 µM | 104 | – | – | – |
| CCCCCCCCCCCCCCCCCCSSCCOP(=O)(O)CO[C@H](C)Cn1cnc2c(N)ncnc21 | 0.0006 µM | 6.36 µM | 11000 | 0.505 µM | > 50 | CC50 [10]: > 50 µM |
| CCCCCCCCCCCCSSCCOP(=O)(CO[C@H](C)Cn1cnc2c(N)ncnc21)OCCSSCCCCCCCCCCCC | 1.18 µM | – | > 85 | > 100 µM | > 1 | CC50 [12]: > 100 µM; CC50 at 144 h [13]: > 100 µM |
| CCCCCCCCCCCCCCCCSSCCOP(=O)(O)CO[C@H](C)Cn1cnc2c(N)ncnc21.N | 0.00065 µM | 14.3 µM | 22000 | 0.02 µM | 1200 to 1250 | CC50 [10]: > 25 µM; selectivity ratio [17]: 11000; t1/2 [18]: > 24 h; half-life [19]: < 0.333 h; half-life [20]: < 2 h; half-life [21]: < 2 h; half-life [22]: < 2 h; Stability [23]: Unstable; Stability [24]: Unstable |
| CCCCCCCCCCCCCCCCSSCCOP(=O)(CO[C@H](C)Cn1cnc2c(N)ncnc21)OCCSSCCCCCCCCCCCCCCCC | 6.32 µM | – | 4 | > 25 µM | > 1 | CC50 [12]: > 25 µM; CC50 at 144 h [13]: > 25 µM |
| CCCCCCCCCCCCCCCCSSCCOP(=O)(CO[C@H](C)Cn1cnc2c(N)ncnc21)OC (some centres undefined) | 0.026 µM | 38.2 µM | 1500 | – | – | – |
| CCCCCCCCCCCCCCCCSSCCOP(=O)(CO[C@H](C)Cn1cnc2c(N)ncnc21)OCCCCCCCC (some centres undefined) | 0.911 µM | – | > 50 | – | – | CC50 [12]: > 50 µM |
| CCCCCCCCCCCCCCCCSSCCOP(=O)(CO[C@H](C)Cn1cnc2c(N)ncnc21)OCCCC (some centres undefined) | 0.19 µM | 27.9 µM | 150 | – | – | – |
| CCCCCCCCCCCCCCSSCCOP(=O)(CO[C@H](C)Cn1cnc2c(N)ncnc21)OCCSSCCCCCCCCCCCCCC | 0.189 µM | – | > 529 | > 100 µM | > 1 | CC50 [12]: > 100 µM; CC50 at 144 h [13]: > 100 µM |
| C[C@H](Cn1cnc2c(N)ncnc21)OCP(=O)(O)OCCSSCCO | 1.61 µM | > 100 µM | > 62.1 | 11.6 µM | > 8.6 | CC50 [10]: > 100 µM; t1/2 [18]: < 0.567 h; half-life [19]: 3.5 h |
| CCCCCCCCCCCCCCSSCCOP(=O)(O)CO[C@H](C)Cn1cnc2c(N)ncnc21.N | 0.0005 µM | 14 µM | 28000 to 30000 | 0.444 µM | > 56 | CC50 [10]: > 25 µM; selectivity ratio [17]: 11000; t1/2 [18]: > 24 h; half-life [20]: < 2 h; half-life [21]: < 2 h; half-life [22]: < 2 h; Stability [23]: Unstable; Stability [24]: Unstable |
| CCCCCCCCCCCCCCCCSSCCOP(=O)(CO[C@H](C)Cn1cnc2c(N)ncnc21)OCC(C)(C)C (mixture of isomers) | 0.14 µM | > 100 µM | > 700 | – | – | – |
| Nc1ncnc2c1ncn2CCOCP(=O)(O)O [ADEFOVIR] | – | – | – | – | – | bioavailability [25]: < 1%; bioavailability [26]: 8 to 11% |
| C[C@H](Cn1cnc2c(N)ncnc21)OCP(=O)(O)O [TENOFOVIR ANHYDROUS] | 0.319 µM | > 100 µM | > 300 | – | – | bioavailability [27]: 2% |
| CC(C)OC(=O)OCOP(=O)(CO[C@H](C)Cn1cnc2c(N)ncnc21)OCOC(=O)OC(C)C [TENOFOVIR DISOPROXIL FUMARATE] | 0.0046 µM | 43.7 µM | 9500 | 0.34 µM | 86 to 190 | CC50 at 144 h [13]: 29.2 to 64.5 µM; selectivity ratio [17]: 1300 |
| CCCCCCCCCCCCCCCCOCCCOP(=O)(O)CO[C@H](C)Cn1cnc2c(N)ncnc21 [TENOFOVIR EXALIDEX] | 0.02 µM | > 100 µM | > 5000 | – | – | – |
